Among the data in ChEMBL document CHEMBL1126873, “Inhibitors of acyl-Coa:cholesterol acyltransferase. 4. A novel series of urea ACAT inhibitors as potential hypocholesterolemic agents” (J Med Chem, 1993) are IC50 and Change values, retold here.

The target in test [1] is O-acyltransferase (Oryctolagus cuniculus, UniProt G1SFD9). Put plainly: In vitro inhibition of Acyl coenzyme A:cholesterol acyltransferase using intestinal microsomes isolated from cholesterol fed rabbits. Also on record: species or system Intestine.
For test [2], the species on record is Rattus norvegicus. As to the kind of experiment: Percent change in total cholesterol (TC) in cholic acid, cholesterol and peanut oil fed rats. In kind it is functional. The procedure, abridged:
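Rats fed a diet of cholic acid (0.3%), cholesterol (1.5%) and peanut oil (5.5%) received each compound in the diet at 0.05% for one week. Plasma total cholesterol was measured and expressed as percent change from control. Significance versus control was tested.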

Structures are written as SMILES.

Sequence of O-acyltransferase (G1SFD9 1-524): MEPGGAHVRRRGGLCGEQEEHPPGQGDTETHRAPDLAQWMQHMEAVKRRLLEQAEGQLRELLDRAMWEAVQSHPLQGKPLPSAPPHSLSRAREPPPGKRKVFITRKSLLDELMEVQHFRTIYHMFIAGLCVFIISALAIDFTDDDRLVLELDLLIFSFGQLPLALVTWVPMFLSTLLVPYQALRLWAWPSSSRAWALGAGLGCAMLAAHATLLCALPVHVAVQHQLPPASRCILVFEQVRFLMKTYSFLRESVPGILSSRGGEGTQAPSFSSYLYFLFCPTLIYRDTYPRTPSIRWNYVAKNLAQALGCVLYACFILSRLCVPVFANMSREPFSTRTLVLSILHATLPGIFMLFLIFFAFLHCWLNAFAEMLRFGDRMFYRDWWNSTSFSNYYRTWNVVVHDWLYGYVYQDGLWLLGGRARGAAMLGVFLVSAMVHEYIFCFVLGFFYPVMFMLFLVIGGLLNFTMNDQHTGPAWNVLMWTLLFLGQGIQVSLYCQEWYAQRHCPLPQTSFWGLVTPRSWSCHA

Take `CC(C)c1cccc(C(C)C)c1NC(=S)NCC1(c2ccccc2)CCCC1`: the IC50 in test [1] was 2330 nM.
Same read-out and setting: the value for `Cc1cc(C)c(NC(=O)NCC2(c3ccccc3)CCCC2)c(C)c1` was 3300 nM.
In turn, `CCc1cccc(CC)c1NC(=O)NCC1(c2ccccc2)CCCCC1` yielded an IC50 in test [1] of 51 nM. Moreover, the Change in test [2] was -60%.
`Cc1ccc(C)c(NC(=O)NCC2(c3ccccc3)CCCCC2)c1`: in test [1], 470 nM corresponded to half-maximal inhibition (IC50).
As to `Cc1cccc(C(C)(C)C)c1NC(=O)NCC1(c2ccccc2)CCCCC1`, in test [1], the half-inhibitory concentration (IC50) came to 54 nM. In test [2], the Change is given as -51%.
For `CC(C)c1cccc(C(C)C)c1NC(=O)NCC1(c2ccccc2)CCCCC1`, the IC50 in test [1] is 21 nM. Further, the Change in test [2] is -73%.
In the case of `CC(C)c1cccc(C(C)C)c1NC(=O)NCC1c2ccccc2-c2ccccc21`, 27 nM corresponded to half-maximal inhibition in test [1] (IC50).
In test [1], `O=C(NCC1(c2ccccc2)CCCC1)Nc1ccc(F)cc1F` showed an IC50 of 1300 nM.
In test [1], `O=C(NCC1(c2ccccc2)CCCCC1)Nc1cc(Cl)ccc1Cl` registered an IC50 of 2700 nM.
In the case of `CC(C)c1cccc(C(C)C)c1NC(=O)NCc1ccccc1`, 360 nM corresponded to half-maximal inhibition in test [1] (IC50).
The compound `CC(C)c1cccc(C(C)C)c1NC(=O)NCC1(c2cccs2)CCCC1` yielded an IC50 in test [1] of 12 nM.
Regarding `O=C(NCC1(c2ccccc2)CCCCC1)Nc1ccccc1`, inhibition in test [1] was half-maximal at 2300 nM (IC50).
With `Cc1ccc(NC(=O)NCC2(c3ccccc3)CCCCC2)cc1`, the IC50 in test [1] amounted to 4500 nM.
Consider `O=C(NCC1(c2ccccc2)CCCC1)Nc1c(F)cc(F)cc1F`, for which the IC50 in test [1] came to 870 nM.
As for `CCCCCCC(CCCCCC)(CNC(=O)Nc1c(C(C)C)cccc1C(C)C)c1ccccc1`, half-maximal inhibition in test [1] (IC50) required 120 nM.
In the case of `CC(C)c1cccc(C(C)C)c1NC(=O)NCCc1ccc2ccccc2c1`, in test [1], inhibition was half-maximal at 39 nM (IC50).
Regarding `CC(C)c1ccccc1NC(=O)NCC1(c2ccccc2)CCCCC1`, half-maximal inhibition in test [1] (IC50) was put at 390 nM.
Same read-out and setting: for `CC(C)c1cccc(C(C)C)c1NC(=O)NCC1(c2ccsc2)CCCC1` the value was 18 nM; for `CC(C)c1cccc(C(C)C)c1NC(=O)NC(Cc1ccccc1)c1ccccc1` (configuration not stated), 31 nM.
`CC(C)c1cccc(C(C)C)c1NC(=O)NCC1(c2cccnc2)CCCC1` displayed a concentration for half-maximal inhibition (IC50) in test [1] of 97 nM.
Regarding `CC(C)c1cccc(C(C)C)c1NC(=O)NCCc1cccc2ccccc12`, inhibition in test [1] was half-maximal at 41 nM (IC50).
With `Cc1cccc(C(C)C)c1NC(=O)NCC1(c2ccccc2)CCCCC1`, the IC50 in test [1] worked out at 58 nM. Besides, the Change in test [2] is on record as -56%.
Turning to `CC(C)c1cccc(C(C)C)c1NC(=O)NCC1(c2ccc3ccccc3c2)CCCC1`, in test [1], the IC50 came to 260 nM.
On to `Cc1cccc(C)c1NC(=O)NCC1(c2ccccc2)CCCC1`, for which the IC50 in test [1] was 190 nM.
In test [1], `CCc1cccc(CC)c1NC(=O)NCC1(c2ccccc2)CCCC1` came in with an IC50 of 56 nM. Besides, the Change in test [2] is listed as -63%.
On to `O=C(NCC1(c2ccccc2)CCCC1)Nc1c(Cl)cccc1Cl`, for which half-maximal inhibition in test [1] (IC50) was put at 240 nM.
In test [1], `COc1ccc(NC(=O)NCC2(c3ccccc3)CCCCC2)cc1` yielded an IC50 of 4900 nM.
As for `CC(C)c1cccc(C(C)C)c1OC(=O)NCC1(c2ccccc2)CCCC1`, in test [1], the midpoint of inhibition, the IC50, lay at 49 nM.
With `COc1cccc(NC(=O)NCC2(c3ccccc3)CCCCC2)c1`, in test [1], the IC50 is 2500 nM.
Regarding `CCOC(=O)c1ccc(NC(=O)NCC2(c3ccccc3)CCCCC2)cc1`, half-maximal inhibition in test [1] (IC50) required 6100 nM.
Regarding `CC(C)c1cccc(C(C)C)c1NC(=O)NCC(C)(C)c1ccccc1`, in test [1], the IC50 was determined as 26 nM.
For `CC(C)c1cccc(C(C)C)c1NC(=O)NCCCc1ccccc1`, the IC50 in test [1] turned out to be 191 nM.
Consider `CCc1cccc(C(C)C)c1NC(=O)NCC1(c2ccccc2)CCCC1`, for which, in test [1], half-maximal inhibition (IC50) was put at 25 nM. Also, in test [2], the Change is -59%.
On to `O=C(NCC1(c2ccccc2)CCCCC1)Nc1ccc(Cl)c(Cl)c1`, for which the IC50 in test [1] was 3800 nM.
Regarding `Cc1cccc(C(C)(C)C)c1NC(=O)NCC1(c2ccccc2)CCCC1`, the IC50 in test [1] was found to be 18 nM. Also, the Change in test [2] is given as -61%.
As to `CC(C)c1cccc(C(C)C)c1N=C(N)NCC1(c2ccccc2)CCCC1`, in test [1], it took 12000 nM to reach half-maximal inhibition (IC50).
For the compound `O=C(NCC1(c2ccccc2)CCCCC1)Nc1ccc(I)cc1`, it took 2300 nM to reach half-maximal inhibition in test [1] (IC50).
Turning to `CC(C)c1cccc(C(C)C)c1NC(=O)NC1CC1c1ccccc1` (configuration not stated), in test [1], half-maximal inhibition (IC50) required 2000 nM.
Compound `COc1cc(OC)c(NC(=O)NCC2(c3ccccc3)CCCC2)c(OC)c1` returned an IC50 in test [1] of 1400 nM.
Compound `CCCCCC(CCCCC)(CNC(=O)Nc1c(C(C)C)cccc1C(C)C)c1ccccc1` came in with an IC50 in test [1] of 26 nM.
The same measure, in the same setting: the value for `CC(C)c1cccc(C(C)C)c1NC(=O)NC(C)(C)Cc1ccccc1` was 77 nM.
The compound `CN(C)c1cccc(N(C)C)c1NC(=O)NCC1(c2ccccc2)CCCC1` showed an IC50 in test [1] of 110 nM.
For `CC(C)c1cccc(C(C)C)c1NC(=O)NCC(c1ccccc1)C(C)(C)C` (configuration not stated), half-maximal inhibition in test [1] (IC50) was put at 160 nM.
In test [1], `CCc1cccc(C(C)C)c1NC(=O)NCC1(c2ccccc2)CCCCC1` yielded an IC50 of 20 nM. Also, the Change in test [2] was -70%.
As for `O=C(NCC1(c2ccccc2)CCCCC1)Nc1ccc(Cl)cc1`, in test [1], half-maximal inhibition (IC50) required 2200 nM.
For the compound `CC(C)c1cccc(C(C)C)c1NC(=O)NC(=O)C1(c2ccccc2)CCCC1`, the IC50 in test [1] was found to be 160 nM.
In test [1], `CC(C)c1cccc(C(C)C)c1NC(=O)NCC1(c2ccccc2)CCCC1` displayed an IC50 of 17 nM. For the same compound, the Change in test [2] was -73%.
`CC(C)c1cccc(C(C)C)c1NC(=NC#N)NCC1(c2ccccc2)CCCC1` displayed an IC50 in test [1] of 10000 nM.
On to `CC(C)c1cccc(C(C)C)c1NC(=O)NCC1(c2ccccc2)CCC1`, for which inhibition in test [1] was half-maximal at 28 nM (IC50).
With `COc1ccccc1NC(=O)NCC1(c2ccccc2)CCCCC1`, the IC50 in test [1] is 270 nM.
`CC(C)c1cccc(C(C)C)c1NS(=O)(=O)NCC1(c2ccccc2)CCCC1` yielded a concentration for half-maximal inhibition (IC50) in test [1] of 180 nM.
As to `O=C(NCC1(c2ccccc2)CCCCC1)Nc1cccc(Cl)c1Cl`, in test [1], the IC50 was found to be 1300 nM.
As to `CC(C)c1cccc(C(C)C)c1NC(=O)NCC1(c2cccc3ccccc23)CCCC1`, the IC50 in test [1] was found to be 34 nM.
Compound `CC(C)c1cccc(C(C)C)c1NC(=O)NCC1(c2ccccc2)CC1` gave a half-maximal inhibitory concentration (IC50) in test [1] of 18 nM.
For the compound `Cc1cccc(C)c1NC(=O)NCC1(c2ccccc2)CCCCC1`, it took 120 nM to reach half-maximal inhibition in test [1] (IC50). The Change in test [2] is reported as -44%.
In test [1], `CC(C)c1ccc(NC(=O)NCC2(c3ccccc3)CCCCC2)cc1` returned an IC50 of 1500 nM.
Still for that read-out and setting: the value for `Cc1cccc(NC(=O)NCC2(c3ccccc3)CCCCC2)c1` was 2800 nM; that for `O=C(NCC1(c2ccccc2)CCCCC1)Nc1ccccc1C(F)(F)F` was 200 nM.
On to `CC(C)c1cccc(C(C)C)c1NC(=O)NCCc1ccccc1`, for which, in test [1], the IC50 worked out at 88 nM.
The same measure, in the same setting: for `CCCC(CCC)(CNC(=O)Nc1c(C(C)C)cccc1C(C)C)c1ccccc1` the value was 30 nM; for `CC(C)c1cccc(C(C)C)c1NC(=O)NC1CCCc2ccccc21` (configuration not stated), 850 nM.
As for `CC(C)c1cccc(C(C)C)c1NC(=O)NC1(c2ccccc2)CCCC1`, the half-maximal inhibitory concentration (IC50) in test [1] was 65 nM.
With `CCC(CC)(CNC(=O)Nc1c(C(C)C)cccc1C(C)C)c1ccccc1`, it took 17 nM to reach half-maximal inhibition in test [1] (IC50).
In turn, `CC(C)c1cccc(C(C)C)c1NC(=O)NCCC(c1ccccc1)c1ccccc1` yielded an IC50 in test [1] of 140 nM.
Compound `CCOC(=O)c1ccccc1NC(=O)NCC1(c2ccccc2)CCCCC1` registered a concentration for half-maximal inhibition (IC50) in test [1] of 4200 nM.
The same measure, in the same setting: for `O=C(NCC1(c2ccccc2)CCCC1)Nc1c(Cl)cc(Cl)cc1Cl` the value was 960 nM.
In test [1], `CC(C)c1cccc(C(C)C)c1NC(=O)Nc1ccccc1` gave an IC50 of 910 nM.
In test [1], `CCCCC(CCCC)(CNC(=O)Nc1c(C(C)C)cccc1C(C)C)c1ccccc1` displayed an IC50 of 30 nM.
In test [1], `Cc1cccc(C(C)C)c1NC(=O)NCC1(c2ccccc2)CCCC1` showed an IC50 of 16 nM. For the same compound, the Change in test [2] is given as -65%.
`Cc1ccc(NC(=O)NCC2(c3ccccc3)CCCCC2)c(C)c1`: the midpoint of inhibition in test [1], the IC50, lay at 5500 nM.
Compound `Cc1ccccc1NC(=O)NCC1(c2ccccc2)CCCCC1` returned an IC50 in test [1] of 640 nM.
